Test results published in ChEMBL document CHEMBL1137824, “Centrally acting and metabolically stable thyrotropin-releasing hormone analogues by replacement of histidine with substituted pyridinium” (J Med Chem, 2004).

Legend:
Mus musculus [1] = assay: Sleeping time of mice was determined after intravenous administration of compound at 15 umol/kg of Body Weight; assay type: functional
Procedure, shortened: (§1)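 Swiss Webster mice (30 ± 2 g), 8–16 per group; 15 µmol/kg compound iv via tail vein in degassed saline, vehicle controls 1.5 mL/kg. Sodium pentobarbital 60 mg/kg ip after 10 min; sleeping time timed from loss to regain of righting reflex.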

[2] = Capacity factor of compound was determined by immobilized artificial membrane chromatography; assay type: ADME
Procedure, shortened: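 Immobilized artificial membrane HPLC, isocratic 10 mM ammonium acetate pH 5.4 at 1.0 mL/min, detection by ESI-MS (pyridinium salts) or APCI-MS (dihydropyridine prodrugs). k'IAM = (tR compound − tR citric acid)/tR citric acid, citric acid serving as void marker.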

[3] = Partition coefficient (logP); assay type: physicochemical; conditions: octanol/water
Mus musculus [4] = assay: Sleeping time decrease in mice was determined after intravenous administration of compound at 0.5 umol/kg of body weight; assay type: functional
Procedure, shortened: (§2)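 Swiss Webster mice (30 ± 2 g), 8–16 per group, given compound iv via tail vein in degassed saline; controls received saline 1.5 mL/kg. Sodium pentobarbital 60 mg/kg ip 10 min later; sleeping time from loss to regain of righting reflex; decrease versus saline control, mean ± SEM.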

Mus musculus [5] = assay: Sleeping time decrease in mice was determined after intravenous administration of compound at 1 umol/kg of body weight; assay type: functional
Mus musculus [6] = assay: Sleeping time of mice was determined after intravenous administration of compound at 15 umol/kg of body weight; assay type: functional; procedure, shortened: as §1
Mus musculus [7] = assay: Sleeping time decrease in mice was determined after intravenous administration of compound at 5 umol/kg of body weight; assay type: functional; procedure, shortened: as §2
Mus musculus [8] = assay: Sleeping time decrease in mice was determined after intravenous administration of compound at 15 umol/kg of body weight; assay type: functional; procedure, shortened: as §2
Mus musculus [9] = assay: Sleeping time decrease in mice was determined after intravenous administration of compound at 50 umol/kg of body weight; assay type: functional; procedure, shortened: as §2
[10] = target: T1, Thyrotropin-releasing hormone receptor (Rattus norvegicus, UniProt Q01717); assay: Inhibition of [3H][3-Me-His2]-TRH binding to thyrotropin releasing hormone receptor of rat forebrain
T1 sequence (Q01717 whole entry): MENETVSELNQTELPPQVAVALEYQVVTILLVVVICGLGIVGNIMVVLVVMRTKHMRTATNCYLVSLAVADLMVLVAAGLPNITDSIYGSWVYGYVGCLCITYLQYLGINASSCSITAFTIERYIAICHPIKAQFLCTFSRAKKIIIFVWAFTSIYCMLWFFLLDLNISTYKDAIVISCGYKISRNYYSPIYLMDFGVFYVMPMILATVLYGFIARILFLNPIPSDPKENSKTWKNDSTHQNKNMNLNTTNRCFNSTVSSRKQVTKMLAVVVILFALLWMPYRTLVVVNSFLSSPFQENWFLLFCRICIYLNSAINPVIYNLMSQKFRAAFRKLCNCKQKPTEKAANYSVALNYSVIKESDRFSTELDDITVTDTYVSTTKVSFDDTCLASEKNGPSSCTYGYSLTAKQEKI
Procedure, shortened: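 Rat forebrain membrane suspension in 20 mM phosphate pH 7.4, incubated 180 min at 4 °C with 2 nM [3H][3-Me-His2]TRH and varying test concentrations. Nonspecific binding defined with 10 µM TRH; Ki reported.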

Rattus norvegicus = assay: Maximal changes in rat hippocampal acetylcholine concentration after administration of compound through a microdialysis probe; assay type: functional, Hippocampus
Procedure, shortened: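 Male Sprague–Dawley rats (250–300 g), guide cannula in ventral hippocampus, probe (4 mm polycarbonate) inserted after 7 days. Perfused with artificial CSF plus 2 µM neostigmine at 2 µL/min; baseline is mean of three 20-min fractions. Compound perfused at 1 nmol/µL through probe; maximal ACh change expressed as % of baseline.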

[11] = Half-life of compound in rat plasma was determined; assay type: ADME, cell-free
Procedure, shortened: (§3)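 About 100 nmol compound per 1 mL rat plasma or 20% rat brain homogenate (0.1 M phosphate, pH 7.4), shaken at 37 °C. Aliquots taken at 2–90 min and quenched in ice-cold 5% acetic acid/acetonitrile, then centrifuged. Loss of compound followed by HPLC against standards in heat-denatured matrix; t1/2 from the decline.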

[12] = Half-life of compound in rat brain homogenate was determined; assay type: ADME, tissue-based; procedure, shortened: as §3

Row | K''IAM [2] | logP [3] | Ki [10] [µM] | half-life [11] [min] | half-life [12] [min] | SMILES | Sleeping time (Mus musculus [1]) [min] | Sleeping time (Mus musculus [4]) [min] | Sleeping time (Mus musculus [5]) [min] | Sleeping time (Mus musculus [6]) [min] | Sleeping time (Mus musculus [7]) [min] | Sleeping time (Mus musculus [8]) [min] | Sleeping time (Mus musculus [9]) [min] | Maximal change (Rattus norvegicus) [%]
1 | 1.47 | -2.39 | – | – | – | NC(=O)C1=CN(CCC[C@H](NC(=O)[C@@H]2CCC(=O)N2)C(=O)N2CCC[C@H]2C(N)=O)C=CC1 | 58.1 | – | – | – | – | – | – | –
2 | 2.3 | -1.94 | – | – | – | NC(=O)C1=CN(CCCCC(NC(=O)[C@@H]2CCC(=O)N2)C(=O)N2CCC[C@H]2C(N)=O)C=CC1 (stereo partly specified) | 48.8 | – | – | – | – | – | – | –
3 | 0.55 | -3.29 | – | – | – | NC(=O)C1=CN(C[C@H](NC(=O)[C@@H]2CCC(=O)N2)C(=O)N2CCC[C@H]2C(N)=O)C=CC1 | – | 2.8 | 5.4 | 19.4 | 14.1 | 23.2 | 24.2 | –
4 | 0.8 | -2.84 | – | – | – | NC(=O)C1=CN(CCC(NC(=O)[C@@H]2CCC(=O)N2)C(=O)N2CCC[C@H]2C(N)=O)C=CC1 (stereo partly specified) | 44.7 | – | – | – | – | – | – | –
5 | 0.49 | -1.74 | > 10 | – | – | NC(=O)c1ccc[n+](CCC[C@H](NC(=O)[C@@H]2CCC(=O)N2)C(=O)N2CCC[C@H]2C(N)=O)c1 | – | – | – | – | – | – | – | 145
6 | 0.3 | -2.64 | > 10 | – | – | NC(=O)c1ccc[n+](C[C@H](NC(=O)[C@@H]2CCC(=O)N2)C(=O)N2CCC[C@H]2C(N)=O)c1.O=C([O-])C(F)(F)F | 75.9 | – | – | – | – | – | – | 279
7 | 0.6 | -1.29 | > 10 | – | – | NC(=O)c1ccc[n+](CCCC[C@H](NC(=O)[C@@H]2CCC(=O)N2)C(=O)N2CCC[C@H]2C(N)=O)c1 | – | – | – | – | – | – | – | 242
8 | 0.42 | -2.18 | > 10 | – | – | NC(=O)c1ccc[n+](CC[C@H](NC(=O)[C@@H]2CCC(=O)N2)C(=O)N2CCC[C@H]2C(N)=O)c1 | – | – | – | – | – | – | – | 216
9 | 0.51 | -1.74 | 0.0423 | 11 | 16 | NC(=O)[C@@H]1CCCN1C(=O)[C@H](Cc1cnc[nH]1)NC(=O)[C@@H]1CCC(=O)N1 [PROTIRELIN] | 26 | – | – | – | – | – | – | 394
